Like-named read-outs stand apart in the source and are kept apart here.
What was measured:
[1] = type: in vivo, human; conditions: for AUC(0-t) / Cmax / Tmax / half-life / concentration at 12 h: plasma; for concentration at 12 h: C12h
Summary of the method: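 Test compound was given as oral capsules with […] water after a 2-h fast, BID Q12hr, 3–6 patients per dose level. Docetaxel 60 mg/m2 was a 1-h IV infusion 2 h beforehand. […] was sampled on Cycle 1 Day 1 (predose, 0.5–24 h after dose 1) and Day 2 (predose, 0.5–44 h after dose 4). Analysis was non-compartmental, with AUC by linear-up/log-down trapezoidal method and Cmax/Tmax by inspection.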

[2] = test system: phospho-Aurora B (pAurB) and phospho-histone H3 (pHH3); assay: Immunohistochemistry of hair follicles and skin biopsies; type: in vivo, human; conditions: Panel 1 (MT), pre- and post-dose hair follicles and skin biopsies
Summary of the method: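 Plucked scalp hair follicles (from at least 15 hair shafts) and skin punch biopsies were taken pre-dose and on Cycle 1 Day 2, 4 (±1) h after the third oral BID Q12hr dose. Only Panel 1 monotherapy patients were sampled. Phospho-Aurora B and phospho-histone H3 were assessed by immunohistochemistry as change from baseline.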

For O=C(O)[C@]1(Cc2cccc(Nc3nccs3)n2)CC[C@@H](Oc2cccc(Cl)c2F)CC1 [MK-5108], the “mean target trough concentration of 2 μM” value ([1]; Panel 2 (CT with docetaxel), any tested dose level) was “not achieved”, the “dose proportionality of AUC0-12h and Cmax” value ([1]; following the first dose) was “less than dose proportionally” and the “dose proportionality of AUC0-12h and Cmax” value ([1]; following the fourth dose, 100 to 1800 mg (Q12hr)) was “roughly dose proportionally”. The “dose proportionality of serum concentration at 12 hours post dose (trough)” value ([1]; human, in vivo) was “roughly dose proportionally”, the “shape of mean plasma concentration decline” value ([1]; human, in vivo) was “biphasic decline” and the AUC(0-t) ([1]; human, iv, 60 mg/m2, AUC0-12h, 100 mg/day, Panel 2 (CT, docetaxel 60 mg/m^2 IV), Dose 1) was 7.9 ± 2 µM·h. It also gave an AUC(0-t) ([1]; human, iv, 60 mg/m2, AUC0-12h, 100 mg/day, Panel 2 (CT, docetaxel 60 mg/m^2 IV), Dose 4) of 10.8 ± 3.3 µM·h, an AUC(0-t) ([1]; human, iv, 60 mg/m2, AUC0-12h, 150 mg/day, Panel 2 (CT, docetaxel 60 mg/m^2 IV), Dose 1) of 15 ± 9.2 µM·h and an AUC(0-t) ([1]; human, iv, 60 mg/m2, AUC0-12h, 150 mg/day, Panel 2 (CT, docetaxel 60 mg/m^2 IV), Dose 4) of 16.4 ± 8.9 µM·h. It also gave an AUC(0-t) ([1]; human, iv, 60 mg/m2, AUC0-12h, 225 mg/day, Panel 2 (CT, docetaxel 60 mg/m^2 IV), Dose 1) of 18.5 ± 6.2 µM·h, an AUC(0-t) ([1]; human, iv, 60 mg/m2, AUC0-12h, 225 mg/day, Panel 2 (CT, docetaxel 60 mg/m^2 IV), Dose 4) of 23.4 ± 8.8 µM·h and a Cmax ([1]; human, iv, 60 mg/m2, Cmax, 100 mg/day, Panel 2 (CT, docetaxel 60 mg/m^2 IV), Dose 1) of 2.3 ± 1.2 µM. It also gave a Cmax ([1]; human, iv, 60 mg/m2, Cmax, 100 mg/day, Panel 2 (CT, docetaxel 60 mg/m^2 IV), Dose 4) of 2.2 ± 1 µM, a Cmax ([1]; human, iv, 60 mg/m2, Cmax, 150 mg/day, Panel 2 (CT, docetaxel 60 mg/m^2 IV), Dose 1) of 3.5 ± 2 µM and a Cmax ([1]; human, iv, 60 mg/m2, Cmax, 150 mg/day, Panel 2 (CT, docetaxel 60 mg/m^2 IV), Dose 4) of 3.2 ± 1.7 µM. The Cmax ([1]; human, iv, 60 mg/m2, Cmax, 225 mg/day, Panel 2 (CT, docetaxel 60 mg/m^2 IV), Dose 1) was 5 ± 0.8 µM, the Cmax ([1]; human, iv, 60 mg/m2, Cmax, 225 mg/day, Panel 2 (CT, docetaxel 60 mg/m^2 IV), Dose 4) was 5.3 ± 1.7 µM and the Tmax ([1]; human, iv, 60 mg/m2, Tmax, 100 mg/day, Panel 2 (CT, docetaxel 60 mg/m^2 IV), Dose 1, median (range)) was 2 h. It also gave a Tmax ([1]; human, iv, 60 mg/m2, Tmax, 100 mg/day, Panel 2 (CT, docetaxel 60 mg/m^2 IV), Dose 4, median (range)) of 4 h, a Tmax ([1]; human, iv, 60 mg/m2, Tmax, 150 mg/day, Panel 2 (CT, docetaxel 60 mg/m^2 IV), Dose 1, median (range)) of 3.5 h and a Tmax ([1]; human, iv, 60 mg/m2, Tmax, 150 mg/day, Panel 2 (CT, docetaxel 60 mg/m^2 IV), Dose 4, median (range)) of 5 h. For the same compound, the Tmax ([1]; human, iv, 60 mg/m2, Tmax, 225 mg/day, Panel 2 (CT, docetaxel 60 mg/m^2 IV), Dose 1, median (range)) was 2 h, the Tmax ([1]; human, iv, 60 mg/m2, Tmax, 225 mg/day, Panel 2 (CT, docetaxel 60 mg/m^2 IV), Dose 4, median (range)) was 3 h and the half-life ([1]; human, iv, 60 mg/m2, t1/2, 100 mg/day, Panel 2 (CT, docetaxel 60 mg/m^2 IV), Dose 4) was 13.5 ± 10.6 h. It also gave a half-life ([1]; human, iv, 60 mg/m2, t1/2, 150 mg/day, Panel 2 (CT, docetaxel 60 mg/m^2 IV), Dose 4) of 10.1 ± 5 h, a half-life ([1]; human, iv, 60 mg/m2, t1/2, 225 mg/day, Panel 2 (CT, docetaxel 60 mg/m^2 IV), Dose 4) of 9.2 ± 5.1 h and a concentration at 12 h ([1]; human, iv, 100 mg/day, Panel 2 (CT, docetaxel 60 mg/m^2 IV), Dose 1) of 0.15 ± 0.12 µM. For the same compound, the concentration at 12 h ([1]; human, iv, 100 mg/day, Panel 2 (CT, docetaxel 60 mg/m^2 IV), Dose 4) was 0.21 ± 0.1 µM, the concentration at 12 h ([1]; human, iv, 150 mg/day, Panel 2 (CT, docetaxel 60 mg/m^2 IV), Dose 1) was 0.33 ± 0.22 µM and the concentration at 12 h ([1]; human, iv, 150 mg/day, Panel 2 (CT, docetaxel 60 mg/m^2 IV), Dose 4) was 0.51 ± 0.37 µM. It also gave a concentration at 12 h ([1]; human, iv, 225 mg/day, Panel 2 (CT, docetaxel 60 mg/m^2 IV), Dose 1) of 0.46 ± 0.26 µM, a concentration at 12 h ([1]; human, iv, 225 mg/day, Panel 2 (CT, docetaxel 60 mg/m^2 IV), Dose 4) of 0.66 ± 0.62 µM and an AUC(0-t) ([1]; human, oral, 200 mg/day, AUC0-12h, Panel 1 (MT), Dose 1) of 17.5 ± 5.6 µM·h. For the same compound, the AUC(0-t) ([1]; human, oral, 200 mg/day, AUC0-12h, Panel 1 (MT), Dose 4) was 31.2 ± 16.3 µM·h, the concentration at 12 h ([1]; human, oral, 200 mg/day, Panel 1 (MT), Dose 1) was 0.35 ± 0.05 µM and the concentration at 12 h ([1]; human, oral, 200 mg/day, Panel 1 (MT), Dose 4) was 1.92 ± 1.91 µM. It also gave a Cmax ([1]; human, oral, 200 mg/day, Cmax, Panel 1 (MT), Dose 1) of 3.9 ± 0.7 µM, a Cmax ([1]; human, oral, 200 mg/day, Cmax, Panel 1 (MT), Dose 4) of 4.8 ± 1 µM and a Tmax ([1]; human, oral, 200 mg/day, Tmax, Panel 1 (MT), Dose 1, median (range)) of 4 h. It also gave a Tmax ([1]; human, oral, 200 mg/day, Tmax, Panel 1 (MT), Dose 4, median (range)) of 4 h, a half-life ([1]; human, oral, 200 mg/day, t1/2, 200 mg/day, Panel 1 (MT), Dose 4) of 9.3 ± 1.2 h and an AUC(0-t) ([1]; human, oral, 400 mg/day, AUC0-12h, Panel 1 (MT), Dose 1) of 27 ± 12.2 µM·h. It also gave an AUC(0-t) ([1]; human, oral, 400 mg/day, AUC0-12h, Panel 1 (MT), Dose 4) of 75.7 ± 46.2 µM·h, a concentration at 12 h ([1]; human, oral, 400 mg/day, Panel 1 (MT), Dose 1) of 0.25 ± 0.13 µM and a concentration at 12 h ([1]; human, oral, 400 mg/day, Panel 1 (MT), Dose 4) of 2.02 ± 1.52 µM. For the same compound, the Cmax ([1]; human, oral, 400 mg/day, Cmax, Panel 1 (MT), Dose 1) was 6.7 ± 2.4 µM, the Cmax ([1]; human, oral, 400 mg/day, Cmax, Panel 1 (MT), Dose 4) was 11 ± 5.3 µM and the Tmax ([1]; human, oral, 400 mg/day, Tmax, Panel 1 (MT), Dose 1, median (range)) was 2 h. The Tmax ([1]; human, oral, 400 mg/day, Tmax, Panel 1 (MT), Dose 4, median (range)) was 6 h, the half-life ([1]; human, oral, 400 mg/day, t1/2, 400 mg/day, Panel 1 (MT), Dose 4) was 8.7 ± 6.7 h and the AUC(0-t) ([1]; human, oral, 800 mg/day, AUC0-12h, Panel 1 (MT), Dose 1) was 69 ± 41.9 µM·h. For the same compound, the AUC(0-t) ([1]; human, oral, 800 mg/day, AUC0-12h, Panel 1 (MT), Dose 4) was 95.5 ± 44.9 µM·h, the concentration at 12 h ([1]; human, oral, 800 mg/day, Panel 1 (MT), Dose 1) was 1.68 ± 1.91 µM and the concentration at 12 h ([1]; human, oral, 800 mg/day, Panel 1 (MT), Dose 4) was 4.53 ± 2.68 µM. It also gave a Cmax ([1]; human, oral, 800 mg/day, Cmax, Panel 1 (MT), Dose 1) of 19.5 ± 5.5 µM, a Cmax ([1]; human, oral, 800 mg/day, Cmax, Panel 1 (MT), Dose 4) of 20 ± 11 µM and a Tmax ([1]; human, oral, 800 mg/day, Tmax, Panel 1 (MT), Dose 1, median (range)) of 1 h. The Tmax ([1]; human, oral, 800 mg/day, Tmax, Panel 1 (MT), Dose 4, median (range)) was 1 h, the half-life ([1]; human, oral, 800 mg/day, t1/2, 800 mg/day, Panel 1 (MT), Dose 4) was 11.1 ± 1.1 h and the AUC(0-t) ([1]; human, oral, 1200 mg/day, AUC0-12h, Panel 1 (MT), Dose 1) was 96.6 ± 45.6 µM·h. For the same compound, the AUC(0-t) ([1]; human, oral, 1200 mg/day, AUC0-12h, Panel 1 (MT), Dose 4) was 116 ± 61.4 µM·h, the concentration at 12 h ([1]; human, oral, 1200 mg/day, Panel 1 (MT), Dose 1) was 2.12 ± 2.09 µM and the concentration at 12 h ([1]; human, oral, 1200 mg/day, Panel 1 (MT), Dose 4) was 3.31 ± 0.53 µM. For the same compound, the Cmax ([1]; human, oral, 1200 mg/day, Cmax, Panel 1 (MT), Dose 1) was 22.3 ± 12.7 µM, the Cmax ([1]; human, oral, 1200 mg/day, Cmax, Panel 1 (MT), Dose 4) was 25 ± 9.4 µM and the Tmax ([1]; human, oral, 1200 mg/day, Tmax, Panel 1 (MT), Dose 1, median (range)) was 2 h. For the same compound, the Tmax ([1]; human, oral, 1200 mg/day, Tmax, Panel 1 (MT), Dose 4, median (range)) was 3 h, the half-life ([1]; human, oral, 1200 mg/day, t1/2, 1200 mg/day, Panel 1 (MT), Dose 4) was 8.3 ± 3.3 h and the AUC(0-t) ([1]; human, oral, 1500 mg/day, AUC0-12h, Panel 1 (MT), Dose 1) was 83.2 ± 50.8 µM·h. The AUC(0-t) ([1]; human, oral, 1500 mg/day, AUC0-12h, Panel 1 (MT), Dose 4) was 131 ± 53.2 µM·h, the concentration at 12 h ([1]; human, oral, 1500 mg/day, Panel 1 (MT), Dose 1) was 1.04 ± 0.4 µM and the concentration at 12 h ([1]; human, oral, 1500 mg/day, Panel 1 (MT), Dose 4) was 2.8 ± 1.26 µM. The Cmax ([1]; human, oral, 1500 mg/day, Cmax, Panel 1 (MT), Dose 1) was 20.8 ± 10.6 µM, the Cmax ([1]; human, oral, 1500 mg/day, Cmax, Panel 1 (MT), Dose 4) was 28.9 ± 13.6 µM and the Tmax ([1]; human, oral, 1500 mg/day, Tmax, Panel 1 (MT), Dose 1, median (range)) was 2 h. The Tmax ([1]; human, oral, 1500 mg/day, Tmax, Panel 1 (MT), Dose 4, median (range)) was 2 h, the half-life ([1]; human, oral, 1500 mg/day, t1/2, 1500 mg/day, Panel 1 (MT), Dose 4) was 11.4 ± 2 h and the AUC(0-t) ([1]; human, oral, 1800 mg/day, AUC0-12h, Panel 1 (MT), Dose 1) was 101 ± 39.3 µM·h. It also gave an AUC(0-t) ([1]; human, oral, 1800 mg/day, AUC0-12h, Panel 1 (MT), Dose 4) of 234 ± 62.7 µM·h, a concentration at 12 h ([1]; human, oral, 1800 mg/day, Panel 1 (MT), Dose 1) of 4.78 ± 4.64 µM and a concentration at 12 h ([1]; human, oral, 1800 mg/day, Panel 1 (MT), Dose 4) of 6.85 ± 3.96 µM. For the same compound, the Cmax ([1]; human, oral, 1800 mg/day, Cmax, Panel 1 (MT), Dose 1) was 24.8 ± 9.6 µM, the Cmax ([1]; human, oral, 1800 mg/day, Cmax, Panel 1 (MT), Dose 4) was 50.2 ± 11.4 µM and the Tmax ([1]; human, oral, 1800 mg/day, Tmax, Panel 1 (MT), Dose 1, median (range)) was 2 h. For the same compound, the Tmax ([1]; human, oral, 1800 mg/day, Tmax, Panel 1 (MT), Dose 4, median (range)) was 3 h, the half-life ([1]; human, oral, 1800 mg/day, t1/2, 1800 mg/day, Panel 1 (MT), Dose 4) was 6.6 ± 0.6 h and the Tmax ([1]; human, oral, Median Tmax, following the first dose, across dose levels) was 1 to 4 h. The Tmax ([1]; human, oral, Median Tmax, following the fourth dose, across dose levels) was 1 to 6 h, the half-life ([1]; human, oral, mean t1/2, range across dose levels, across both panels) was 6.6 to 13.5 h and the half-life ([1]; human, oral, t1/2 range (variable), following Dose 4) was 5 to 29 h. For the same compound, the “change from baseline in pHH3 and pAurB (IHC)” value [2] was “no clear dose-related increases”.
